# According to ChEMBL document CHEMBL1255501, “Heteroresistance of Cryptococcus gattii to fluconazole” (2010):
# Active and inactive are the calls of the source. The calls are words filed in the database; no cut-off is given here.
# What was measured:
# [1] = test system: Cryptococcus deuterogattii; assay: Antimicrobial activity against Cryptococcus gattii serotype B isolate NIH444 assessed as heteroresistant isolates at 32 ug/ml; format: functional, Cryptococcus bacillisporus
# Method in brief: (§1)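 Population analysis: cells suspended in sterile saline at 1 × 10³ to 4 × 10³ CFU/ml and plated on plain YPD agar or YPD agar with various fluconazole concentrations. Plates incubated at 30°C for 72 h. The resistant subpopulation at each concentration is recorded as a percentage of the population.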
# [2] = test system: Cryptococcus gattii species complex; assay: Antimicrobial activity against Cryptococcus gattii serotype B isolate NIH412 assessed as heteroresistant isolates at 2 ug/ml; format: functional, Cryptococcus bacillisporus; method in brief: as §1
# [3] = test system: Cryptococcus gattii species complex; assay: Antimicrobial activity against Cryptococcus gattii serotype B isolate RB22 assessed as heteroresistant isolates at 2 ug/ml; format: functional, Cryptococcus bacillisporus
# Method in brief: (§2)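 Population analysis: saline cell suspensions (1 × 103 to 4 × 10^3 CFU/ml) plated on plain YPD agar or YPD agar with various fluconazole concentrations; growth recorded after 72 h at 30°C; percentage of resistant subpopulation at each drug level calculated relative to drug-free plate growth.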
# [4] = test system: Cryptococcus gattii species complex; assay: Antimicrobial activity against Cryptococcus gattii serotype C isolate NIH257 assessed as heteroresistant isolates at 2 ug/ml; format: functional, Cryptococcus bacillisporus
# Method in brief: (§3)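 Cell suspensions of 1 × 10^3 to 4 × 10^3 CFU/ml were made in sterile saline and plated on plain YPD agar or YPD agar with various fluconazole concentrations. Plates were incubated at 30°C for 72 h, and the percentage of resistant subpopulation emerging was recorded.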
# [5] = test system: Cryptococcus gattii species complex; assay: Antimicrobial activity against Cryptococcus gattii serotype C isolate NIH298 assessed as heteroresistant isolates at 2 ug/ml; format: functional, Cryptococcus bacillisporus; method in brief: as §3
# [6] = test system: Cryptococcus gattii species complex; assay: Antimicrobial activity against Cryptococcus gattii serotype B isolate NIH281 assessed as concentration required for heteroresistance; format: functional, Cryptococcus bacillisporus
# Method in brief: (§4)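 Fluconazole spot test: 10-fold serial dilutions of each single-colony-purified strain spotted on YPD agar alone and YPD agar with fluconazole at 4 to 128 μg/ml. The level of heteroresistance to fluconazole (LHF) is the lowest drug concentration at which minor resistant subpopulations emerge within the spot.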
# [7] = test system: Cryptococcus deuterogattii; assay: Antimicrobial activity against Cryptococcus gattii serotype B isolate NIH444 assessed as heteroresistant isolates at 8 ug/ml; format: functional, Cryptococcus bacillisporus; method in brief: as §1
# [8] = test system: Cryptococcus gattii species complex; assay: Antimicrobial activity against Cryptococcus gattii serotype B isolate B5765 assessed as heteroresistant isolates at 8 ug/ml; format: functional, Cryptococcus bacillisporus; method in brief: as §1
# [9] = test system: Cryptococcus gattii species complex; assay: Antimicrobial activity against Cryptococcus gattii serotype C isolate H0058-1-818 assessed as heteroresistant isolates at 32 ug/ml; format: functional, Cryptococcus bacillisporus; method in brief: as §2
# [10] = test system: Cryptococcus gattii species complex; assay: Antimicrobial activity against fluconazole-resistant Cryptococcus gattii serotype B isolate RAM15 at 256 ug/ml; format: functional, organism-based; settings: Cryptococcus bacillisporus
# [11] = test system: Cryptococcus bacillisporus; assay: Antimicrobial activity against Cryptococcus gattii serotype C isolate NIH191 assessed as heteroresistant isolates at 8 ug/ml; format: functional; method in brief: as §3
# [12] = test system: Cryptococcus gattii species complex; assay: Antimicrobial activity against Cryptococcus gattii serotype B isolate B4506 assessed as heteroresistant isolates at 2 ug/ml; format: functional, Cryptococcus bacillisporus; method in brief: as §1
# [13] = test system: Cryptococcus gattii species complex; assay: Antimicrobial activity against Cryptococcus gattii serotype C isolate NIH917 assessed as concentration required for heteroresistance; format: functional, Cryptococcus bacillisporus
# Method in brief: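 […] on YPD agar at 4 to 128 μg/ml. The lowest drug concentration at which minor resistant subpopulations emerged within the patch was scored as the strain's level of heteroresistance.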
# [14] = test system: Cryptococcus gattii species complex; assay: Antimicrobial activity against Cryptococcus gattii serotype B isolate B5765 assessed as heteroresistant isolates at 2 ug/ml; format: functional, Cryptococcus bacillisporus; method in brief: as §1
# [15] = test system: Cryptococcus gattii species complex; assay: Antimicrobial activity against Cryptococcus gattii serotype B isolate NIH767 assessed as concentration required for heteroresistance; format: functional, Cryptococcus bacillisporus; method in brief: as §4
# [16] = test system: Cryptococcus bacillisporus; assay: Antimicrobial activity against Cryptococcus gattii serotype C isolate NIH191 assessed as heteroresistant isolates at 4 ug/ml; format: functional; method in brief: as §2
# [17] = test system: Cryptococcus gattii species complex; assay: Antimicrobial activity against Cryptococcus gattii serotype B isolate NIH286 assessed as heteroresistant isolates at 4 ug/ml; format: functional, Cryptococcus bacillisporus; method in brief: as §1
# [18] = test system: Cryptococcus gattii species complex; assay: Antimicrobial activity against Cryptococcus gattii serotype B isolate NIH200 assessed as concentration required for heteroresistance; format: functional, Cryptococcus bacillisporus; method in brief: as §4
# [19] = test system: Cryptococcus gattii species complex; assay: Antimicrobial activity against fluconazole-resistant Cryptococcus gattii serotype B isolate RB14 at 256 ug/ml; format: functional, organism-based; settings: Cryptococcus bacillisporus
# [20] = test system: Cryptococcus gattii species complex; assay: Antimicrobial activity against Cryptococcus gattii serotype C isolate NIH34 assessed as heteroresistant isolates at 16 ug/ml; format: functional, Cryptococcus bacillisporus; method in brief: as §3
# [21] = test system: Cryptococcus gattii species complex; assay: Antimicrobial activity against Cryptococcus gattii serotype C isolate NIH187 assessed as concentration required for heteroresistance; format: functional, Cryptococcus bacillisporus
# [22] = test system: Cryptococcus gattii species complex; assay: Antimicrobial activity against Cryptococcus gattii serotype B isolate NIH190 assessed as heteroresistant isolates at 2 ug/ml; format: functional, Cryptococcus bacillisporus; method in brief: as §1
# [23] = test system: Cryptococcus gattii species complex; assay: Antimicrobial activity against Cryptococcus gattii serotype B isolate B5788 assessed as heteroresistant isolates at 8 ug/ml; format: functional, Cryptococcus bacillisporus; method in brief: as §1
# [24] = test system: Cryptococcus bacillisporus; assay: Antimicrobial activity against Cryptococcus gattii serotype C isolate NIH191 assessed as heteroresistant isolates at 2 ug/ml; format: functional; method in brief: as §2
# [25] = test system: Cryptococcus gattii species complex; assay: Antimicrobial activity against Cryptococcus gattii serotype C isolate H0058-1-1686 assessed as heteroresistant isolates at 16 ug/ml; format: functional, Cryptococcus bacillisporus; method in brief: as §2
compound,measurement,setting,value
OC(Cn1cncn1)(Cn1cncn1)c1ccc(F)cc1F [FLUCONAZOLE],Activity,[1],0.5%
same,Activity,[2],100%
same,Activity,[3],100%
same,Activity,[4],100%
same,Activity,[5],100%
same,Activity,[6],4 µg/mL
same,Activity,[7],100%
same,Activity,[8],100%
same,Activity,[9],16%
same,Activity,[10],inactive
same,Activity,[11],100%
same,Activity,[12],100%
same,Activity,[13],32 µg/mL
same,Activity,[14],100%
same,Activity,[15],32 µg/mL
same,Activity,[16],100%
same,Activity,[17],100%
same,Activity,[18],4 µg/mL
same,Activity,[19],inactive
same,Activity,[20],0.22%
same,Activity,[21],32 µg/mL
same,Activity,[22],100%
same,Activity,[23],5.7%
same,Activity,[24],100%
same,Activity,[25],100%
